# Screens as filed in PubChem BioAssay.
# An excerpt weighted towards active compounds, which were near 1.4% of everything screened.
# MsrA act: bovine MsrA enzyme activators, primary screen, biochemical, absorbance, HTS. purified bovine MsrA, absorbance read-out. activation, % at 10.6 µM. hit rate 0.3% among 360,000; in the data active = activation above about 7.5%;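 also: 0% = vehicle and 100% = reference activator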
# MsrA inhibitor: bovine MsrA enzyme inhibitors, primary screen, biochemical, absorbance, HTS | hit rate 0.75% among 360,000 | inhibition, % at 15.5 µM | purified bovine MsrA, absorbance read-out;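 also: 0% = vehicle wells with enzyme and 100% = reference inhibitor wells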
# ASAP1 GAP inh: inhibitors of human ASAP1 ArfGAP activity, primary screen, biochemical, fluorescence polarization; Arf-GAP with SH3 domain, ANK repeat and PH domain-containing protein 1 (Homo sapiens), …; ASAP1-stimulated ARF1 GTP hydrolysis, GDP FP detection; inhibition, % at 16.5 µM; hit rate 0.19% among 360,000; in the data active = inhibition above about 25%;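 also: 0% = vehicle with enzyme and substrate and 100% = no enzyme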
# Target sequence (Q9ULH1 325-724 limits assumed): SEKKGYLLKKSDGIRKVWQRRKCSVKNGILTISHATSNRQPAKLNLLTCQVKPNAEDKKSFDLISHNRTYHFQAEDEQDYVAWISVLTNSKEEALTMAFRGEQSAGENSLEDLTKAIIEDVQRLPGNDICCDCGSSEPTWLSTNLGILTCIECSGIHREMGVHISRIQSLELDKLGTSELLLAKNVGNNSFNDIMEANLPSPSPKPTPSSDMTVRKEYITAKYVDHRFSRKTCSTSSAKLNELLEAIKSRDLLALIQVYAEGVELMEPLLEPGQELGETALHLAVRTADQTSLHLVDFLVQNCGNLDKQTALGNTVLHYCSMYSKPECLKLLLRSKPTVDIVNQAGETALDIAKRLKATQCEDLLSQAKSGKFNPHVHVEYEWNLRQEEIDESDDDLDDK
# ARFGAP1 inh: inhibitors of rat ARFGAP1 GAP activity, primary screen, biochemical, fluorescence polarization, GDP tracer | hit rate 0.26% among 360,000 | inhibition, % at 16.5 µM | Arfgap1-stimulated ARF1 GTP hydrolysis, GDP FP detection | ADP-ribosylation factor GTPase-activating protein 1 (Rattus norvegicus), Q62848;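 active = inhibition above a per-plate limit, mean inhibition of low control wells plus 3 SD, cut at about 25% in these data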;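 also: 0% = DMSO wells with enzyme and 100% = wells lacking Arfgap1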
#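 Assay system: Rat Arfgap1 GAP domain (His6, aa 1-136), purified enzyme | Buffer or medium: HEPES 25 mM pH 7.5, NaCl 150 mM, MgCl2, DTT | Schedule: GTP hydrolysis reaction 2 h at 25 °C | Signal: FP of antibody-bound GDP Alexa 633 tracer, ex 620/em 688 nm | Measure: Percent inhibition of Arfgap1-stimulated GTP hydrolysis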
# MsrA inh confirm: bovine MsrA inhibitors, retest, confirmation, biochemical, absorbance, HTS. shares compounds with MsrA inhibitor. purified bovine MsrA, absorbance read-out. inhibition, % at 15.5 µM. hit rate 41% among 2,300. AID 651822, 2012;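 also: coupled to thioredoxin reductase with NADPH and selenocystamine and DMSO as substrate; 0% = vehicle only and 100% = full effect of reference inhibitor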
# * hit, by the source's call; x = no result given. Rule as the data show it, unless noted: active = inhibition above about 4.5%; inactive = the rest.
SMILES,MsrA act,MsrA inhibitor,ASAP1 GAP inh,ARFGAP1 inh,MsrA inh confirm
CN(C)S(=O)(=O)c1ccc(C(=O)Nc2ccn(C)n2)cc1,1,0,-2,-16,x
O=C(O)c1cccc(S(=O)(=O)NCC2COc3ccccc3O2)c1 (configuration not stated),-3,-1,6,4,x
CN(C)c1ccc(C(=O)Nc2ccc(S(=O)(=O)NC3=NCCCCC3)cc2)cc1,-6,5.1*,-5,8,2
Cc1cc(=O)oc2c(C(=O)/C=C/c3ccccc3)c(O)ccc12,-4,-1,-4,3,x
NS(=O)(=O)c1ccc(NC(=S)NNC(=O)c2ccc(Br)o2)cc1,2,4.9*,2,12,3
COc1ccc(C(=O)N/C(=C\c2ccc3c(c2)OCO3)C(=O)Nc2ccc(C(=O)O)cc2)cc1,-13,4,2,2,x
Cc1ccc(S(=O)(=O)/C=C2\OCc3ccccc32)cc1,x,1,-12,-5,x
COc1ccc(/C=N/NC(=O)c2[nH]c3ccc(Cl)cc3c2-c2ccccc2)c(C(=O)O)c1OC,-3,5.2*,9,-4,6.5*
O=C1C[C@@H]2CCN3C(=O)CCC[C@@H]([C@H]23)[C@H]1Cc1ccccc1,-2,-1,6,0,x
CC(=O)c1ccc(NC(=O)/C(=C\c2cccs2)NC(=O)c2ccco2)cc1,-13,5.0*,-16,-1,4.7*
COc1ccc(-n2nc([N+](=O)[O-])c(=NCCCN3CCCC3=O)n2O)cc1,-1,4.8*,4,-7,0
Nc1nonc1-n1nnc(C(=O)N/N=C/c2ccc(F)cc2)c1-c1ccc2c(c1)OCO2,0,1,8,7,x
COc1ccc(-c2[nH][nH]c(=O)c2NC(=O)c2ccccn2)cc1,-10,0,2,-12,x
O=C(N/N=C/c1ccc2c(c1)OCO2)C(=O)Nc1ccc2ccccc2c1,x,0,-2,19,x
Cc1ccc(-n2nc3c(c2NC(=O)c2ccc(F)c(F)c2)CS(=O)(=O)C3)cc1,-2,-1,8,9,x
COc1ccc(NC(=O)/C(=C\c2ccc(OC)c(OC)c2)NC(=O)c2ccco2)cc1,-6,5.0*,-8,4,4.8*
COc1cc(/C=N/NC(=O)C(=O)Nc2ccccn2)ccc1O,-4,5.3*,-3,1,5.0*
OCCC1CN(Cc2cnc(-c3cccc4ccccc34)nc2)CCN1C1CCCCC1 (configuration not stated),-4,0,-5,5,x
CC(=O)Nc1ccccc1C(=O)N1CCN(Cc2ccc3c(c2)OCO3)CC1,-4,0,-10,0,x
CCOCCCNC(=O)/C(C#N)=C/c1ccc(C)o1,-4,7.0*,4,1,4
CN(C)/C=C1/NC(=S)NC1=O,-3,5.5*,1,9,6.7*
Cn1c(=O)c2c(ncn2CC(O)CNc2ccc(F)cc2)n(C)c1=O (configuration not stated),-4,-2,0,-4,x
O=C(N/N=C\C=C\c1ccc2c(c1)OCO2)c1ccc(F)cc1,-5,6.4*,5,9,4.9*
O=C(NCCCN1CCCC1=O)C(=O)NCC1OCCN1S(=O)(=O)c1ccc(Cl)cc1 (configuration not stated),-5,0,7,5,x
CC1CCCC(NC(=O)Cn2cc(Br)ccc2=O)C1C (configuration not stated),-4,2,3,10,x
SMILES,MsrA act,MsrA inhibitor,ASAP1 GAP inh,ARFGAP1 inh,MsrA inh confirm
CCOC(=O)c1c(NC(=O)C(=O)N/N=C/c2ccc(O)c(OC)c2)sc2c1CCCCC2,-1,5.0*,1,3,3
C=CCc1cc(/C=C2/NC(=O)NC2=O)cc(OCC)c1O,-5,4.8*,-4,-6,4
Cn1c(/C=N/Nc2nc3ccccc3[nH]2)nc2ccccc21,-1,4.9*,12,8,5.0*
O=[N+]([O-])c1cc(/C=N/n2c(-c3cccnc3)n[nH]c2=S)ccc1Cl,-1,12*,7,2,6.8*
CCOC(=O)[C@@H]1CSCCS(=O)(=O)N1C(=O)[C@H](CCSC)NC(=O)OC(C)(C)C,x,1,-7,10,x
O=C(N/N=C\c1ccc[nH]1)c1cncc(Br)c1,-1,5.1*,-3,-1,4.6*
COc1ccc(/C=C2\SC(N3CCCCC3)=NC2=O)cc1,-5,5.9*,-4,3,4.7*
COc1cc(/C=N/NC(=O)c2cn(-c3cccc(C)n3)cn2)ccc1O,-6,4.7*,19,7,4
NC(=O)/C(=N\OC(=O)c1ccco1)c1nc(-c2ccc(Br)cc2)cs1,-6,1,7,-15,x
